ChEMBL document CHEMBL2169742, “Design, synthesis, and biological evaluation of novel transrepression-selective liver X receptor (LXR) ligands with 5,11-dihydro-5-methyl-11-methylene-6H-dibenz[b,e]azepin-6-one skeleton” (J Med Chem, 2012)
The source made the active and inactive calls. No cut-off for these calls is given here.

What was measured:
[1] = biological target: T1, Oxysterols receptor LXR-alpha (Homo sapiens, UniProt Q13133); assay: Transactivational agonist activity at human LXRalpha transfected in HEK293 cells coexpressing CMX-Gal4N-SRC1 assessed as SRC1 recruitment at 10 uM after 16 hrs by mammalian two-hybrid assay; type: cell-based; settings: hek293, 16 h
T1 sequence (Q13133 whole entry): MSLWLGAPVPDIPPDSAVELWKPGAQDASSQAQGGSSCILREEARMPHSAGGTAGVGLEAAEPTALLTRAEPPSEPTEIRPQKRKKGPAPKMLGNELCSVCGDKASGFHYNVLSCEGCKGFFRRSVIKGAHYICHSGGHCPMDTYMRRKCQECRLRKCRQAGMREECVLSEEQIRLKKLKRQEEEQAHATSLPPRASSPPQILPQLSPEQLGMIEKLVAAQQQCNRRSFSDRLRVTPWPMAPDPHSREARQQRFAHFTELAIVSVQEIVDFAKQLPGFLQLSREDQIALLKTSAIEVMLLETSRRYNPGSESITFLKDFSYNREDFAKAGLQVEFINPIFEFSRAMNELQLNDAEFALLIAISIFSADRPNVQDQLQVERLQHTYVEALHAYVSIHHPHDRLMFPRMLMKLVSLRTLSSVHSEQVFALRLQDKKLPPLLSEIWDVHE
In short: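 Mammalian two-hybrid in HEK293 cells by calcium phosphate cotransfection: CMX-VP16N-hLXRα, Gal4N-fused SRC1, DRIP205, NCoR or SMRT (15 ng), tk-MH100×4-luc (50 ng) and CMX-β-gal (10 ng). Compound or DMSO added 8 h after transfection for 16 h. Luciferase was normalized to β-galactosidase, in triplicate.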

[2] = biological target: T2, Peroxisome proliferator-activated receptor gamma (Homo sapiens) (UniProt P37231); assay: Agonist activity at human Gal4-fused PPARgamma assessed as luciferase activity at 10 uM by reporter gene assay relative to control; type: functional
T2 sequence (whole entry): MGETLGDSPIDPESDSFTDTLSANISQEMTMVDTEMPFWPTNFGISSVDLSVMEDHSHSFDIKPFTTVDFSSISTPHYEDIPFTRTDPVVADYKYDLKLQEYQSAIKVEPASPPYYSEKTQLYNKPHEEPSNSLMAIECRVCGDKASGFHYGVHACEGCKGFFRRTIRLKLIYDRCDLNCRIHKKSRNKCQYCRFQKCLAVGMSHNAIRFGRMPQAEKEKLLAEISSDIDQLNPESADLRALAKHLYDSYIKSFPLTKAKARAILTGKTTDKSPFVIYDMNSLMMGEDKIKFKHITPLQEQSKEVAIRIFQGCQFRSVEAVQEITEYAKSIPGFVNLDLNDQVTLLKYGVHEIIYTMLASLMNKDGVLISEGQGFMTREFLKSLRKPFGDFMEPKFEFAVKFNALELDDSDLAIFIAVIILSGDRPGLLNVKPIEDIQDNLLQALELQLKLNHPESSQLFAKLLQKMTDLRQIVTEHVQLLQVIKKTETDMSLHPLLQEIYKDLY

[3] = biological target: T3, Bile acid receptor (Homo sapiens) (UniProt Q96RI1); assay: Antagonist activity at human Gal4-fused FXR assessed as inhibition of chenodeoxycholic acid-induced luciferase activity at 0.03 to 10 uM by reporter gene assay; type: functional
T3 sequence (whole entry): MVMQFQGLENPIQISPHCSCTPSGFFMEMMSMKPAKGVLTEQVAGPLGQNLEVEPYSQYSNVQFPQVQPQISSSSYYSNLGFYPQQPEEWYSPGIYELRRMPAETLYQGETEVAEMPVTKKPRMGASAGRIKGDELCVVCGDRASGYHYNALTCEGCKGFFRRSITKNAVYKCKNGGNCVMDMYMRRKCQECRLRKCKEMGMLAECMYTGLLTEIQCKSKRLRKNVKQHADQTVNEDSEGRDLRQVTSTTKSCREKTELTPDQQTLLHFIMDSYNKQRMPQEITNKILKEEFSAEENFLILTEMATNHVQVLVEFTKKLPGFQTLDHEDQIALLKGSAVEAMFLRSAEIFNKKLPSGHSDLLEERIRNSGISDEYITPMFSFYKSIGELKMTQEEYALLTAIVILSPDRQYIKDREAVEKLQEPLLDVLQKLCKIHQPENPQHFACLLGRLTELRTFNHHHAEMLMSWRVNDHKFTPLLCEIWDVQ

[4] = test system: Peritoneal macrophage cell; assay: Inhibition of LPS-induced IL-6 mRNA expression in LXRalpha-deficient C57BL/6J mouse peritoneal macrophages at 10 uM incubated for 6 hrs prior to LPS-challenge measured after 18 hrs by RT-PCR analysis; type: functional, cell-based
In short: (§1)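 Thioglycollate-elicited peritoneal macrophages (wild-type C57BL/6J or LXRα-null, 8–10 weeks) were plated at 4 × 10⁶/well and pretreated with compound 6 h before LPS 100 ng/mL. Cells were harvested after 18 h. il-6 and il-1β mRNA were measured by real-time quantitative PCR, normalized to GAPDH.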

[5] = biological target: T1, Oxysterols receptor LXR-alpha; assay: Transactivational antagonist activity at human LXRalpha transfected in HEK293 cells expressing CMX-Gal4N assessed as inhibition of T1317-induced luciferase activity after 16 hrs by reporter gene assay; type: functional, cell-based
[6] = biological target: T4, Oxysterols receptor LXR-beta (Homo sapiens, UniProt P55055); assay: Transactivational antagonist activity at human LXRbeta transfected in HEK293 cells expressing CMX-Gal4N assessed as inhibition of T1317-induced luciferase activity after 16 hrs by reporter gene assay; type: functional, cell-based
T4 sequence (P55055 whole entry): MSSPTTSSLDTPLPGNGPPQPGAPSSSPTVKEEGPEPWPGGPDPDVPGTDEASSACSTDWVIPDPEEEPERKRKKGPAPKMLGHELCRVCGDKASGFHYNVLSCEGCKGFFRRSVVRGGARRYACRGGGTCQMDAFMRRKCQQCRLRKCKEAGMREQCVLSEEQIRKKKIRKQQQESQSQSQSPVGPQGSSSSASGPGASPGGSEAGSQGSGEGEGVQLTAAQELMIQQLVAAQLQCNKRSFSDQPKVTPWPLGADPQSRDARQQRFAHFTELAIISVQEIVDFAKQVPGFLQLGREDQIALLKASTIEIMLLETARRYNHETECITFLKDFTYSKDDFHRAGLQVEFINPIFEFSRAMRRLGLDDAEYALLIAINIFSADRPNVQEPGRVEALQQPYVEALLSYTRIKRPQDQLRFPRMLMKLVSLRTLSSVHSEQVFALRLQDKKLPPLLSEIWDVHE

[7] = test system: Peritoneal macrophage cell; assay: Inhibition of LPS-induced IL-6 production in LXRalpha,LXRbeta-deficient C57BL/6J mouse peritoneal macrophages at 10 uM incubated for 6 hrs prior to LPS-challenge measured after 18 hrs by ELISA; type: functional, cell-based
In short: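 Thioglycollate-elicited peritoneal macrophages came from 8–10-week LXRα/β-null mice on C57BL/6J background, harvested 4 days post-injection. They were adhered, rested 24 h and plated at 2 × 10⁵/well, then pretreated with compound 6 h before LPS 10 ng/mL. Supernatant mIL-6 was measured by ELISA after 18 h; means ± SE of ≥3 independent measurements, ANOVA.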

[8] = test system: Peritoneal macrophage cell; assay: Inhibition of LPS-induced IL-1beta mRNA expression in LXRalpha-deficient C57BL/6J mouse peritoneal macrophages at 10 uM incubated for 6 hrs prior to LPS-challenge measured after 18 hrs by RT-PCR analysis; type: functional, cell-based; in short: as §1

- Activity [2]: 20%
- inhibition [3]: inactive
- IC50 [5]: > 30 µM
- IC50 [6]: > 30 µM
SMILES: C=C1c2ccccc2C(=O)N(C)c2ccc(CC)cc21
- Activity [1]: Non-toxic
- inhibition [4]: inactive
- inhibition [7]: inactive
- inhibition [8]: inactive
